Assay outcomes (PubChem BioAssay)
Compounds with a hit are over-represented: about 2.4% of the library has one in this group of screens.
TbMetRS inhib – Trypanosoma brucei MetRS inhibition; inhibition, % at 11.9 µM; hit rate 0.4% among 360,000; AID 624268; purified T. brucei MetRS, ATP depletion, Kinase-Glo luminescence;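 active = inhibition above a per-plate cutoff of the control wells' mean inhibition plus 3 SD, cut at about 5.5% in these data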;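 note: 0% = DMSO wells median and 100% = median of wells with control inhibitor compound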
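Material – parasite MetRS enzyme · Medium – HEPES-MgCl2-KCl buffer plus DTT, spermine, BSA, pyrophosphatase · Reagent – ATP, methionine and E. coli bulk tRNA substrates · Times – 15 min enzyme-compound preincubation, 2 h reaction, 10 min detection, 25 °C · Measured by – luminescence of leftover ATP · Evaluation – percent inhibition relative to median high and low control wells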
MC4R ag barr – activates human MC4R beta-arrestin recruitment; P32245; U2OS MC4R beta-arrestin complementation, luminescence; percent of melanotan II response, DMSO zero; activation, % at 8.9 µM; hit rate 0.98% among 360,000;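 active = activation above a per-plate cutoff, the mean activation of sample wells on that plate plus 3 SD, cut at about 8% in these data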
Target sequence (P32245 whole entry, looked up): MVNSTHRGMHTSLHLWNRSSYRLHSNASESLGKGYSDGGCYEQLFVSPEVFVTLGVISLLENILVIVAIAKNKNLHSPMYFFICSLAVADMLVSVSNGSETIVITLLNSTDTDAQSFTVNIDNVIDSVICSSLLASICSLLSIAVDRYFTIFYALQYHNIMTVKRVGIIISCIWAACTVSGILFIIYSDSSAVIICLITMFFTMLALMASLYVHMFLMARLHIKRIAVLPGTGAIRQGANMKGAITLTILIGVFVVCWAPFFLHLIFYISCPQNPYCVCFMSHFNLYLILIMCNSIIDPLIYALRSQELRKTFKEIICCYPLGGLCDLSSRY
NTR1 ag – agonists of human neurotensin receptor NTR1; AID 493036; hit rate 0.17% among 330,000; NTR1-U2OS beta-arrestin-GFP spot imaging, agonist mode; P30989; activation, % at 20 µM;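 active = activation at or above 40% of the spot to cytoplasm intensity ratio, with at least 20 cells analyzed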;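 note: 0% = DMSO without peptide and 100% = 100 nM NTR1 peptide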
Target sequence (P30989 whole entry, looked up): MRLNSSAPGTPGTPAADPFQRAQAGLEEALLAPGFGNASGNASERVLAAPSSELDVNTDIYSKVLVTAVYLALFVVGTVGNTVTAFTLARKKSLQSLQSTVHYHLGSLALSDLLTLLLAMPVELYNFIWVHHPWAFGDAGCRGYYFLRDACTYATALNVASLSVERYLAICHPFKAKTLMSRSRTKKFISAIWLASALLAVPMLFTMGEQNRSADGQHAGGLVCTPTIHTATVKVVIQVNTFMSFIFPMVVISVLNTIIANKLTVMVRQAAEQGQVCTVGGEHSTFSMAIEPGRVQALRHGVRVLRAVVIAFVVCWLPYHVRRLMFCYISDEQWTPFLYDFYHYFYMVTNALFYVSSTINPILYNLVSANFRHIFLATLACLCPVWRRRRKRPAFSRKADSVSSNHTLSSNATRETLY
TAG inh – reduces triacylglycerol accumulation in H9c2 cells | Nile Red lipid (TAG) fluorescence; cells loaded with 200 µM oleic acid | inhibition, % at 12.5 µM | hit rate 0.66% among 230,000;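 active = pattern-corrected inhibition of lipid staining of at least 50% with the nuclear-stain viability signal not falling by more than 50%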;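 note: 0% = DMSO wells and 100% = triacsin C control wells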
MC4R antagonist – human MC4R antagonism in cAMP assay; hit rate 0.48% among 360,000; AID 540295; MC4R-expressing cells, MTII-stimulated cAMP, LANCE TR-FRET; inhibition, % at 6.5 µM; P32245;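 active = inhibition above its plate's cutoff, the mean of tested wells on that plate plus 3 SD, cut at about 29% in these data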;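 note: 0% = Melanotan II alone and 100% = Melanotan II plus saturating MCL0020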
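Assay system: human MC4R-expressing U2OS cells; reagent: Melanotan II stimulation of cells; dosing: 6.5 µM single dose; timing: compound 30 min, challenge 1 h, detection 1 h; signal: TR-FRET cAMP assay; replicates: one well per compound, no replicates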
aDG glyco up – alpha-DG glycosylation activation | activation, % at 10 µM | AID 624168 | hit rate 0.22% among 360,000 | Pro5-aDG cells, alpha-DG glycosylation AlphaScreen (IIH6); 0% Pro5, 100% B10-LARGE cell signal;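 active = activation of at least 8% versus controls, or a plate z-score of at least 8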;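 note: Pro5 are CHO cells carrying HIG-tagged alpha-DG that lacks glycosylation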
MC4R barr ag – human MC4R beta-arrestin agonism confirmation; shares compounds with MC4R ag barr; U2OS MC4R beta-arrestin recruitment, luminescence; scaled DMSO 0%, Melanotan II 100%; activation, % at 8.9 µM; hit rate 31% among 2,400;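 active = mean activation across replicates above the hit cutoff set in the earlier primary screen, cut at about 8% in these data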
MOR DOR agonist – counter-screen for MC4R agonists: agonists of mu-delta opioid heterodimer; shares compounds with MC4R ag barr; activation, % at 9.2 µM; hit rate 5.8% among 2,400; AID 602194; U2OS PathHunter beta-arrestin, beta-gal luminescence; percent of deltorphin B response, DMSO zero;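 active = mean activation across replicates exceeds the hit threshold derived in the earlier primary screen, cut at about 18% in these data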;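 note: 100% = deltorphin B at 0.9 µM final and 0% = DMSO alone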
* = called active by the depositor; x = not tested or not shown.

SMILES | TbMetRS inhib | MC4R ag barr | NTR1 ag | TAG inh | MC4R antagonist | aDG glyco up | MC4R barr ag | MOR DOR agonist
c1ccc(COc2ncnc3c2ncn3CCCNCC(c2ccccc2)c2ccccc2)cc1 | 0 | 13* | x | 0 | 6 | 1 | 11* | 30*
Nc1nc(N)c2cc(CNc3ccc(Cl)c(Cl)c3)ccc2n1 | 2 | -1 | x | 26 | 5 | 0 | x | x
O=C(NC(c1ccc(F)cc1)c1ccc2ccccc2n1)C1CCN(CCOc2ccc(F)cc2)CC1 (centres undefined) | 0 | 1 | x | -3 | 10 | 3 | x | x
CS(=O)(=O)Nc1cccc(NC(=O)C2Cc3c(-c4ccccc4)ccnc3O2)c1 (centres undefined) | 0 | -1 | x | 11 | -5 | 0 | x | x
COc1ccc([C@H]2CN(c3ccc(OC)cc3)C(=O)[C@@H]2CC(=O)Nc2ccccc2)cc1 | 0 | 0 | x | -6 | -3 | 0 | x | x
CC(=O)Nc1ccc(CNc2nc(NC(C)C)nc3cc(-c4ccccc4)sc23)cc1 | 0 | 6 | x | 23 | 1 | 1 | x | x
COc1cccc(Nc2nc(C(N)CCc3ccccc3)cs2)n1 (centres undefined) | 0 | 16* | x | 14 | -22 | 2 | 12* | 13
Cc1ccc2nc(-c3cccc(Br)c3)c(Cc3cccc(Cl)c3)n2c1 | -1 | x | x | x | x | 0 | x | x
Cc1ccc(SCC(=O)Nc2ccc(-c3nnc(-c4ccco4)o3)cc2)cc1 | 0 | 18* | 1 | x | 10 | 0 | 9.1* | 7
COc1ccc(/C(C)=N/OCC(=O)N=Nc2c(O)[nH]c3ccccc23)cc1 | 0 | 14* | 8 | x | 8 | 0 | 11* | 3
COc1cccc(-c2oc3c(c2-c2ccc(Br)nc2)C(O)CCC3)c1 (centres undefined) | -1 | x | x | x | x | 0 | x | x
C=CCNc1ncnc2ccccc12 | 0 | -2 | -1 | x | -5 | 0 | x | x
COc1ccccc1N1CCN(S(=O)(=O)CCNC(=O)c2cccs2)CC1 | 0 | 0 | x | -5 | 4 | 0 | x | x
COc1ccc2cc(C(=O)N3CCC(Cc4ccccc4)CC3)[nH]c2c1 | -1 | 10* | 3 | x | 7 | 0 | 8 | 4
COc1cc(F)ccc1-c1csc(C(O)c2ccccc2)n1 (centres undefined) | 0 | 4 | x | -8 | 10 | 0 | x | x
COc1cccc(-c2nc(-c3ccc(NC(=O)c4cccnc4)cc3)no2)c1 | 0 | 4 | 2 | 2 | 9 | 3 | x | x
CCOC(=O)C1=C[C@@H](C2CCCC2)N(S(=O)(=O)c2ccc([N+](=O)[O-])cc2)[C@H]1c1ccccc1 | 0 | x | x | x | x | 0 | x | x
Cc1cc(S(=O)(=O)N2CCOCC2)ccc1OCC(=O)Nc1ccc(F)c(Cl)c1 | 0 | 16* | 1 | x | -1 | 0 | -2 | 4
CC(=O)CSc1ccc(-c2nc3ccccc3[nH]2)cn1 | 1 | -2 | 2 | x | 0 | 0 | x | x
COc1cccc(C(O)c2nc(-c3cccc(CO)c3)cs2)c1 (centres undefined) | 0 | -2 | x | -9 | 5 | 0 | x | x
Cc1c(C(=O)NC2CCCc3ccccc32)oc2ccc(S(=O)(=O)N3CCCC3)cc12 (centres undefined) | 0 | 14* | 5 | x | 17 | 0 | 4 | 4
CC(=O)c1c(C)[nH]c(C(=O)OCc2ccccc2)c1C | -1 | -1 | 1 | -15 | -6 | 2 | x | x
CCOC(=O)[C@]12CCC=C1N(Cc1cccc3ccccc13)C(=O)[C@H](CC(=O)NCc1ccc(C)o1)C2 | -1 | x | x | x | x | 0 | x | x
Cc1ccc(S(=O)(=O)N(C)C)cc1NC(=O)CSc1ncc(C(F)(F)F)cc1Cl | 0 | 0 | -1 | x | 9 | 0 | x | x
COC(=O)C(Cc1cnc(Cl)s1)(C(=O)OC)c1ccc([N+](=O)[O-])cc1[N+](=O)[O-] | 0 | -1 | 1 | -11 | 2 | 0 | x | x
SMILES | TbMetRS inhib | MC4R ag barr | NTR1 ag | TAG inh | MC4R antagonist | aDG glyco up | MC4R barr ag | MOR DOR agonist
CC(C)n1c(=O)c2ccccc2n1S(C)(=O)=O | 0 | x | x | x | x | 0 | x | x
Cc1ccc(COC(=O)Cc2coc3cc(O)ccc23)cc1 | 0 | 9.9* | 0 | x | 5 | 0 | 3 | 11
CCOC(=O)N(C)c1c(CC)nc2c(OCc3ccc(Cl)cc3)cccn12 | 0 | -1 | x | -6 | -6 | 0 | x | x
CC(c1ccccc1)c1nnc(NC(=O)Nc2ccccc2F)s1 (centres undefined) | 4 | 10* | 3 | x | 8 | 0 | 3 | 6
COc1ccc(-c2csc3ncnc(Nc4ccc(O)cc4)c23)cc1 | 0 | 14* | 6 | 5 | 22 | 0 | 5 | 10
Cc1cc2nc(NCCCO)n(CC(=O)c3cc(C(C)(C)C)c(O)c(C(C)(C)C)c3)c2cc1C | 1 | 13* | 26 | 36 | 7 | 2 | 6 | 11
O=C(NC(c1ccc(F)cc1)c1ccc2ccccc2n1)C1CCN(CCOc2ccc(Cl)cc2Cl)CC1 (centres undefined) | 0 | 18* | x | -4 | 6 | 0 | 12* | 7
Cn1c(SCC(=O)Nc2ccc(NC(=O)c3ccccc3F)cc2)nnc1-c1ccncc1 | -1 | 1 | 1 | x | 5 | 0 | x | x
COc1ccc(CN2CCn3ncc(C(=O)Nc4cc(C)cc(C)c4)c3C2=O)cc1 | 0 | 32* | 6 | 7 | 5 | 0 | 0 | 10
COc1ccc(NC(=O)c2cc(-c3cc(C)c(C)cc3O)n[nH]2)c(OC)c1 | 0 | 15* | 1 | x | 2 | 0 | 3 | 6
COc1cccc(-c2sc3ccccc3c2-c2ccc(OCCN(C)C)cc2)c1 | 0 | 29* | 11 | 21 | 8 | 1 | 56* | 17
O=C(CSc1nc2c(sc3ccccc32)c(=O)n1Cc1ccco1)NCC1CCCO1 (centres undefined) | 0 | 22* | 18 | 3 | 10 | 0 | 0 | 1
CCOc1ccc(-n2nnnc2SCC(=O)c2ccccc2)cc1 | 0 | 16* | 3 | -9 | 10 | 0 | -3 | 2
Cc1cccnc1C(NC(=O)C1CCN(Cc2cn(C)c3ccccc23)CC1)c1ccc(Cl)cc1 (centres undefined) | 0 | -2 | x | 117 | 8 | 1 | x | x
CCC1(C)Cc2c(sc3nc(SCC(=O)c4ccccc4)[nH]c(=O)c23)CO1 (centres undefined) | -1 | 12* | 8 | 4 | 18 | 0 | -1 | 7
